{"source": "ChEMBL document CHEMBL5346889", "about": "“Discovery of 4-oxo-N-phenyl-1,4-dihydroquinoline-3-carboxamide derivatives as novel anti-inflammatory agents for the treatment of acute lung injury and sepsis” (Eur J Med Chem, 2023)", "key": {"[1]": {"tested_on": "J774.A1", "test": "Antiinflammatory activity in LPS-induced mouse J774.A1 cells assessed as inhibition of LPS-induced IL-1 beta transcription preincubated for 0.5 hrs followed by LPS stimulation for 6 hrs by RT-qPCR method", "format": "functional, cell-based", "details": "dose 5-10 µM, time 6.5 hrs", "in_short": "(§1)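 J774A.1 or THP-1 cells pretreated 0.5 h at 10 or 5 μM, then LPS 0.5 μg/mL for 6 h. TRIzol RNA; IL-6, TNF-α and IL-1β transcripts by RT-qPCR, normalized to β-actin and control; 3 independent experiments, mean ± SEM.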"}, "[2]": {"tested_on": "J774.A1", "test": "Antiinflammatory activity in LPS-induced mouse J774.A1 cells assessed as inhibition of LPS-induced TNF-alpha transcription preincubated for 0.5 hrs followed by LPS stimulation for 6 hrs by RT-qPCR method", "format": "functional, cell-based", "details": "dose 5-10 µM, time 6.5 hrs", "in_short": "as §1"}, "[3]": {"tested_on": "J774.A1", "test": "Antiinflammatory activity in LPS-induced mouse J774.A1 cells assessed as inhibition of LPS-induced TNF-alpha release at 10 uM preincubated for 30 mins followed by LPS stimulation for 24 hrs by ELISA method", "format": "functional", "details": "time 24.5 hrs", "in_short": "(§2)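 J774A.1 macrophages pretreated 30 min at 10 μM, then challenged with LPS 0.5 μg/mL for 24 h at 37 °C, 5% CO2. Medium IL-6 and TNF-α measured by ELISA, normalized to total lysate protein.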"}, "[4]": {"tested_on": "J774.A1", "test": "Antiinflammatory activity in LPS-induced mouse J774.A1 cells assessed as inhibition of LPS-induced IL-6 release at 10 uM preincubated for 30 mins followed by LPS stimulation for 24 hrs by ELISA method", "format": "functional", "details": "time 24.5 hrs", "in_short": "as §2"}, "[5]": {"tested_on": "J774.A1", "test": "Antiinflammatory activity in LPS-induced mouse J774.A1 cells assessed as inhibition of LPS-induced IL-6 release preincubated for 30 mins followed by LPS stimulation for 24 hrs by ELISA method", "format": "functional, cell-based", "in_short": "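Dose-response in J774A.1 cells: 30 min pretreatment at 10, 5, 2.5 or 1.25 μM, then LPS 0.5 μg/mL for 24 h. IL-6 and TNF-α by ELISA, normalized to lysate protein; IC50 from the dose-response; 3 independent experiments, mean ± SEM.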"}, "[6]": {"tested_on": "THP-1", "test": "Antiinflammatory activity in LPS-induced human THP-1 cells assessed as inhibition of LPS-induced IL-6 release preincubated for 30 mins followed by LPS stimulation for 24 hrs by ELISA method", "format": "functional, cell-based", "in_short": "(§3)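 THP-1 or LX-2 cells in DMEM with 10% FBS, 37 °C, 5% CO2. Pretreated 30 min at 10, 5, 2.5 or 1.25 μM, then LPS 0.5 μg/mL for 24 h. IL-6 and TNF-α in medium measured by ELISA, normalized to lysate total protein; mean ± SEM of 3 independent experiments.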"}, "[7]": {"tested_on": "THP-1", "test": "Antiinflammatory activity in LPS-induced human THP-1 cells assessed as inhibition of LPS-induced TNF-alpha release preincubated for 30 mins followed by LPS stimulation for 24 hrs by ELISA method", "format": "functional, cell-based", "in_short": "as §3"}, "[8]": {"tested_on": "LX-2", "test": "Antiinflammatory activity in LPS-induced human LX2 cells assessed as inhibition of LPS-induced TNF-alpha release preincubated for 30 mins followed by LPS stimulation for 24 hrs by ELISA method", "format": "functional, cell-based", "in_short": "as §3"}, "[9]": {"tested_on": "LX-2", "test": "Antiinflammatory activity in LPS-induced human LX2 cells assessed as inhibition of LPS-induced IL-6 release preincubated for 30 mins followed by LPS stimulation for 24 hrs by ELISA method", "format": "functional, cell-based", "in_short": "as §3"}, "[10]": {"tested_on": "THP-1", "test": "Antiinflammatory activity in LPS-induced human THP-1 cells assessed as inhibition of LPS-induced TNF-alpha transcription preincubated for 0.5 hrs followed by LPS stimulation for 6 hrs by RT-qPCR method", "format": "functional, cell-based", "details": "dose 5-10 µM, time 6.5 hrs", "in_short": "as §1"}, "[11]": {"tested_on": "J774.A1", "test": "Inhibition of NF-kappaB pathway in LPS-induced mouse J774.A1 cells assessed as reduction in p65 nuclear translocation preincubated with compound for 2 hrs followed by LPS-stimulation and measured after 30 mins by Western blot analysis", "format": "cell-based", "details": "time 2.5 hrs"}, "[12]": {"tested_on": "Mus musculus", "test": "Protection against LPS-induced C57/BL6 mouse acute lung injury model assessed as reduction in lung wet/dry ratio at 20 mg/kg via oral gavage preincubated for 30 mins followed by LPS stimulation for 6 hrs", "format": "functional, organism-based", "details": "time 6.5 hrs", "in_short": "(§4)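 Mice dosed 20 mg/kg by gavage (dexamethasone 20 mg/kg comparator), intratracheal LPS 5 mg/kg 30 min later, killed at 6 h. Right upper lobe fixed in paraformaldehyde, H&E; lung wet/dry ratio; BALF protein, total cells and neutrophils counted; n = 5 mice per group, mean ± SEM.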"}, "[13]": {"tested_on": "Mus musculus", "test": "Protection against LPS-induced C57/BL6 mouse acute lung injury model assessed as reduction in protein concentration in BALF at 20 mg/kg via oral gavage preincubated for 30 mins followed by LPS stimulation for 6 hrs", "format": "functional, organism-based", "details": "time 6.5 hrs", "in_short": "as §4"}, "[14]": {"tested_on": "Mus musculus", "test": "Antiinflammatory activity in LPS-induced C57/BL6 mouse acute lung injury model assessed as decrease in TNF-alpha expression level at 20 mg/kg via oral gavage preincubated for 30 mins followed by LPS stimulation for 6 hrs by RT-qPCR method", "format": "functional, organism-based", "details": "time 6.5 hrs", "in_short": "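Male C57BL/6 mice, six weeks old, n = 8 per group. Dosed 20 mg/kg orally 30 min before intratracheal LPS 5 mg/kg; dexamethasone 20 mg/kg as comparator. Lung tissue collected 6 h after LPS. RNA extracted with TRIzol; IL-6 and TNF-α transcripts by RT-qPCR, normalized to β-actin; n = 5 mice per group, mean ± SEM.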"}, "[15]": {"tested_on": "Mus musculus", "test": "Antiinflammatory activity in LPS-induced C57/BL6 mouse acute lung injury model assessed as reduction in macrophage infiltration at 20 mg/kg via oral gavage preincubated for 30 mins followed by LPS stimulation for 6 hrs by immunohistochemical staining based analysis", "format": "functional, organism-based", "details": "time 6.5 hrs", "in_short": "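Same ALI model: 20 mg/kg oral, intratracheal LPS 5 mg/kg 30 min later, lungs at 6 h. Paraffin sections given citrate (pH 6.5) antigen retrieval, 3% H2O2 and 5% BSA block, anti-F4/80 12 h at 4 °C, HRP secondary, DAB and hematoxylin; F4/80 positivity quantified; n = 5 per group.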"}, "[16]": {"tested_on": "Mus musculus", "test": "Protection against LPS-induced sepsis in C57/BL6 mouse model assessed as reduction in weight loss at 20 mg/kg, po preincubated with compound followed by LPS stimulation for 1 hr and measured every 24 hrs by 6 days", "format": "functional, organism-based", "details": "time 6.0 day", "in_short": "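Sepsis model in C57BL/6 mice, n = 12 per group: oral 20 mg/kg, then intraperitoneal LPS 20 mg/kg 1 h later; saline control. Survival checked every 12 h and body weight every 24 h for 6 days.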"}, "[17]": {"test": "Oral bioavailability in rat at 10 mg/kg", "format": "ADME, organism-based", "details": "in vivo", "in_short": "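Rats dosed intravenously at 1 mg/kg or orally at 10 mg/kg; plasma pharmacokinetic parameters AUC(0-t), Tmax, T1/2, Cmax and oral bioavailability F derived from the two routes.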"}, "[18]": {"tested_on": "Mus musculus", "test": "Protection against LPS-induced sepsis in C57/BL6 mouse model assessed as reduction of obvious white pulp in spleen at 20 mg/kg, po preincubated with compound followed by LPS stimulation for 1 hr by H and E staining based analysis", "format": "functional, organism-based", "in_short": "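Mice given 20 mg/kg orally, then intraperitoneal LPS 20 mg/kg 1 h later; n = 12 per group. Kidney, liver, heart and spleen weighed; spleen sections H&E-stained for histology.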"}, "[19]": {"tested_on": "Mus musculus", "test": "Antiinflammatory activity in LPS-induced C57/BL6 mouse acute lung injury model assessed as decrease in TNF-alpha level in BALF at 20 mg/kg via oral gavage preincubated for 30 mins followed by LPS stimulation for 6 hrs by ELISA", "details": "time 6.5 hrs"}}, "note": "pIC50: −log10 of the molar value. Activity calls are given as the source filed them. The rule behind the calls is not given here."}
{"smiles": "COc1cc2nccc(Oc3ccc(NC(=O)c4cn(-c5ccccc5)c5ccccc5c4=O)cc3)c2cc1OC", "values": [{"measurement": "inhibition", "setting": "[1]", "result": "Dose-Dependent Effect"}, {"measurement": "inhibition", "setting": "[2]", "result": "Dose-Dependent Effect"}, {"measurement": "inhibition at 10 µM", "setting": "[3]", "result": 82.6, "unit": "%"}, {"measurement": "inhibition at 10 µM", "setting": "[4]", "result": 75, "unit": "%"}, {"measurement": "pIC50", "setting": "[5]", "result": 5.88}, {"measurement": "inhibition", "setting": "[5]; dose 1.25-10 µM, time 24.5 hrs", "result": "Dose-Dependent Effect"}, {"measurement": "pIC50", "setting": "[6]", "result": 5.88}, {"measurement": "pIC50", "setting": "[7]", "result": 5.78}, {"measurement": "pIC50", "setting": "[8]", "result": 5.54}, {"measurement": "pIC50", "setting": "[9]", "result": 5.58}, {"measurement": "inhibition", "setting": "[10]", "result": "Dose-Dependent Effect"}, {"measurement": "inhibition", "setting": "[11]", "result": "Active"}, {"measurement": "Activity", "setting": "[12]", "result": "Active"}, {"measurement": "Activity", "setting": "[13]", "result": "Active"}, {"measurement": "Activity", "setting": "[14]", "result": "Active"}, {"measurement": "Activity", "setting": "[15]", "result": "Active"}, {"measurement": "Activity", "setting": "[16]", "result": "Active"}, {"measurement": "bioavailability", "setting": "[17]", "result": 36.3, "unit": "%"}, {"measurement": "Activity", "setting": "[18]", "result": "Active"}, {"measurement": "Activity", "setting": "[19]", "result": "Active"}]}
